From ChEMBL document CHEMBL2202974 (J Med Chem, 2011)

Experiments:
[1] = Drug uptake in monkey cerebellum at 4.92 to 6.6 mCi, iv administered as bolus dose measured at 120 mins by PET imaging analysis; type: ADME, organism-based, Macaca mulatta; conditions: rhesus monkey, in vivo, 2 h
[2] = Drug uptake in monkey caudate at 6.2 mCi, iv administered as bolus dose followed by SB612111-treatment at 40 mins measured at 100 mins by PET imaging analysis; type: ADME, organism-based, Macaca mulatta, Caudate nucleus; conditions: rhesus monkey, in vivo
In short: (§1)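 Anesthetised rhesus monkey given iv bolus of radioligand; the NOP antagonist was given at 40 min after radioligand to test displacement. PET regional time-activity curves were expressed as %SUV.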

[3] = Drug uptake in SB612111-pretreated monkey lateral temporal cortex at 4.92 to 6.6 mCi, iv administered at 10 mins post SB612111-treatment measured within 10 mins by PET imaging analysis; type: ADME, organism-based, Macaca mulatta; conditions: rhesus monkey, in vivo
[4] = Fraction unbound in human plasma; type: ADME, cell-free
In short: (§2)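 Plasma free fraction of the radioligand measured in vitro. Monkey: 3 samples from each of two monkeys (n = 6). Human: pooled plasma, three samples from each of two subjects.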

Brain [5] = experiment: Drug uptake in 129/S6 mouse brain at 0.6 nM after 120 mins by autoradiographic analysis; type: ADME, tissue-based
[6] = Drug uptake in monkey lateral temporal cortex at 6.2 mCi, iv administered as bolus dose followed by naloxone-treatment at 37 mins measured at 120 mins by PET imaging analysis; type: ADME, organism-based, Macaca mulatta; conditions: rhesus monkey, in vivo, 2 h
In short: (§3)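 Anesthetised rhesus monkey given iv bolus of radioligand; a high dose of naloxone was given at 37 min after radioligand. PET regional time-activity curves were expressed as %SUV.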

[7] = Drug uptake in monkey hypothalamus at 4.92 to 6.6 mCi, iv administered as bolus dose measured up to 20 mins by PET imaging analysis; type: ADME, organism-based, Macaca mulatta; conditions: rhesus monkey, in vivo
Plasma [8] = experiment: Metabolic stability in SB612111-pretreated monkey plasma at 4.9 to 6.6 mCi, iv administered as bolus dose 10 mins post SB612111-treatment up to 100 mins; type: ADME, organism-based, Macaca mulatta; conditions: rhesus monkey, in vivo
In short: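 Preblock scans were run in the same anesthetized (ketamine, isoflurane) rhesus monkeys about 3 h after the baseline scan. Plasma was extracted into acetonitrile, and the supernatant was analysed by HPLC to give the percentage of radioactivity present as unchanged radioligand over time.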

[9] = Fraction unbound in monkey plasma; type: ADME, cell-free, Macaca mulatta; conditions: rhesus monkey; in short: as §2
[10] = Drug uptake in SB612111-pretreated monkey hypothalamus at 4.92 to 6.6 mCi, iv administered at 10 mins post SB612111-treatment measured from 10 to 120 mins by PET imaging analysis; type: ADME, organism-based, Macaca mulatta; conditions: rhesus monkey, in vivo
[11] = Metabolic stability in monkey blood for 0.5 hrs; type: ADME, tissue-based, Macaca mulatta; conditions: rhesus monkey, read-out: Stability
In short: (§4)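 The [11C]-labelled radioligand was incubated in vitro in monkey whole blood or monkey plasma for 0.5 h at room temperature. Stability was expressed as the percentage of radioactivity remaining as unchanged radioligand (n = 6).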

Brain [12] = experiment: Drug uptake in NOP knockout mouse brain at 0.6 nM after 120 mins by autoradiographic analysis; type: ADME, tissue-based
[13] = Drug uptake in monkey hypothalamus at 6.2 mCi, iv administered as bolus dose followed by naloxone-treatment at 37 mins measured at 120 mins by PET imaging analysis; type: ADME, organism-based, Macaca mulatta; conditions: rhesus monkey, in vivo, 2 h; in short: as §3
[14] = Drug uptake in monkey cerebellum at 6.2 mCi, iv administered as bolus dose followed by naloxone-treatment at 37 mins measured at 120 mins by PET imaging analysis; type: ADME, organism-based, Macaca mulatta; conditions: rhesus monkey, in vivo, 2 h; in short: as §3
[15] = Drug uptake in monkey lateral temporal cortex at 4.92 to 6.6 mCi, iv administered as bolus dose measured up to 20 mins by PET imaging analysis; type: ADME, organism-based, Macaca mulatta; conditions: rhesus monkey, in vivo
[16] = Chemical stability of the compound in sodium phosphate buffer after 2 hrs at pH 7.4; type: physicochemical; conditions: read-out: Stability
[17] = Drug uptake in monkey caudate at 4.92 to 6.6 mCi, iv administered as bolus dose measured at 120 mins by PET imaging analysis; type: ADME, organism-based, Macaca mulatta, Caudate nucleus; conditions: rhesus monkey, in vivo, 2 h
[18] = Drug uptake in SB612111-pretreated monkey amygdala at 4.92 to 6.6 mCi, iv administered at 10 mins post SB612111-treatment measured from 10 to 120 mins by PET imaging analysis; type: ADME, organism-based, Macaca mulatta; conditions: rhesus monkey, in vivo
[19] = Drug uptake in monkey amygdala at 6.2 mCi, iv administered as bolus dose followed by SB612111-treatment at 40 mins measured at 100 mins by PET imaging analysis; type: ADME, organism-based, Macaca mulatta; conditions: rhesus monkey, in vivo; in short: as §1
Plasma [20] = experiment: Drug metabolism in monkey plasma assessed as radiometabolite formation at 4.9 to 6.6 mCi, iv administered as bolus dose up to 100 mins; type: ADME, organism-based, Macaca mulatta; conditions: rhesus monkey, in vivo
[21] = Drug uptake in monkey hypothalamus at 4.92 to 6.6 mCi, iv administered as bolus dose measured at 120 mins by PET imaging analysis; type: ADME, organism-based, Macaca mulatta; conditions: rhesus monkey, in vivo, 2 h
[22] = Drug uptake in monkey caudate at 4.92 to 6.6 mCi, iv administered as bolus dose measured up to 20 mins by PET imaging analysis; type: ADME, organism-based, Macaca mulatta, Caudate nucleus; conditions: rhesus monkey, in vivo
[23] = Metabolic stability in monkey plasma for 0.5 hrs; type: ADME, cell-free, Macaca mulatta; conditions: rhesus monkey, read-out: Stability; in short: as §4
[24] = Drug uptake in SB612111-pretreated monkey cerebellum at 4.92 to 6.6 mCi, iv administered at 10 mins post SB612111-treatment measured from 10 to 120 mins by PET imaging analysis; type: ADME, organism-based, Macaca mulatta; conditions: rhesus monkey, in vivo
[25] = Drug uptake in SB612111-pretreated monkey caudate at 4.92 to 6.6 mCi, iv administered at 10 mins post SB612111-treatment measured from 10 to 120 mins by PET imaging analysis; type: ADME, organism-based, Macaca mulatta, Caudate nucleus; conditions: rhesus monkey, in vivo
[26] = Drug uptake in monkey cerebellum at 6.2 mCi, iv administered as bolus dose followed by SB612111-treatment at 40 mins measured at 100 mins by PET imaging analysis; type: ADME, organism-based, Macaca mulatta; conditions: rhesus monkey, in vivo; in short: as §1
[27] = Drug uptake in monkey caudate at 6.2 mCi, iv administered as bolus dose followed by naloxone-treatment at 37 mins measured at 120 mins by PET imaging analysis; type: ADME, organism-based, Macaca mulatta, Caudate nucleus; conditions: rhesus monkey, in vivo, 2 h; in short: as §3
[28] = Drug uptake in monkey lateral temporal cortex at 4.92 to 6.6 mCi, iv administered as bolus dose measured at 120 mins by PET imaging analysis; type: ADME, organism-based, Macaca mulatta; conditions: rhesus monkey, in vivo, 2 h
[29] = Drug uptake in monkey cerebellum at 4.92 to 6.6 mCi, iv administered as bolus dose measured up to 20 mins by PET imaging analysis; type: ADME, organism-based, Macaca mulatta; conditions: rhesus monkey, in vivo
[30] = Drug uptake in SB612111-pretreated monkey caudate at 4.92 to 6.6 mCi, iv administered at 10 mins post SB612111-treatment measured within 10 mins by PET imaging analysis; type: ADME, organism-based, Macaca mulatta, Caudate nucleus; conditions: rhesus monkey, in vivo
Plasma [31] = experiment: Drug metabolism in SB612111-pretreated monkey plasma assessed as radiometabolite formation at 4.9 to 6.6 mCi, iv administered as bolus dose 10 mins post SB612111-treatment up to 100 mins; type: ADME, organism-based, Macaca mulatta; conditions: rhesus monkey, in vivo
[32] = Drug uptake in SB612111-pretreated monkey hypothalamus at 4.92 to 6.6 mCi, iv administered at 10 mins post SB612111-treatment measured within 10 mins by PET imaging analysis; type: ADME, organism-based, Macaca mulatta; conditions: rhesus monkey, in vivo
[33] = Metabolic stability in monkey plasma at 4.9 to 6.6 mCi, iv administered as bolus dose up to 100 mins; type: ADME, organism-based, Macaca mulatta; conditions: rhesus monkey, read-out: Stability
In short: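 For baseline scans, male rhesus monkeys were immobilized with ketamine and kept under 1–3% isoflurane. Plasma sampled during the scan was extracted into acetonitrile, and the supernatant was analysed by HPLC for the parent fraction.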

[34] = Drug uptake in monkey hypothalamus at 6.2 mCi, iv administered as bolus dose followed by SB612111-treatment at 40 mins measured at 100 mins by PET imaging analysis; type: ADME, organism-based, Macaca mulatta; conditions: rhesus monkey, in vivo; in short: as §1
[35] = Drug uptake in SB612111-pretreated monkey amygdala at 4.92 to 6.6 mCi, iv administered at 10 mins post SB612111-treatment measured within 10 mins by PET imaging analysis; type: ADME, organism-based, Macaca mulatta; conditions: rhesus monkey, in vivo
[36] = Drug uptake in SB612111-pretreated monkey cerebellum at 4.92 to 6.6 mCi, iv administered at 10 mins post SB612111-treatment measured within 10 mins by PET imaging analysis; type: ADME, organism-based, Macaca mulatta; conditions: rhesus monkey, in vivo
[37] = Drug uptake in monkey amygdala at 4.92 to 6.6 mCi, iv administered as bolus dose measured at 120 mins by PET imaging analysis; type: ADME, organism-based, Macaca mulatta; conditions: rhesus monkey, in vivo, 2 h
[38] = Drug uptake in monkey lateral temporal cortex at 6.2 mCi, iv administered as bolus dose followed by SB612111-treatment at 40 mins measured at 100 mins by PET imaging analysis; type: ADME, organism-based, Macaca mulatta; conditions: rhesus monkey, in vivo; in short: as §1
[39] = Drug uptake in monkey amygdala at 6.2 mCi, iv administered as bolus dose followed by naloxone-treatment at 37 mins measured at 120 mins by PET imaging analysis; type: ADME, organism-based, Macaca mulatta; conditions: rhesus monkey, in vivo, 2 h; in short: as §3
[40] = Drug uptake in monkey amygdala at 4.92 to 6.6 mCi, iv administered as bolus dose measured up to 20 mins by PET imaging analysis; type: ADME, organism-based, Macaca mulatta; conditions: rhesus monkey, in vivo
[41] = Drug uptake in SB612111-pretreated monkey lateral temporal cortex at 4.92 to 6.6 mCi, iv administered at 10 mins post SB612111-treatment measured from 10 to 120 mins by PET imaging analysis; type: ADME, organism-based, Macaca mulatta; conditions: rhesus monkey, in vivo

What does the source list for [11CH3]NC(=O)[C@@H](Cc1ccccc1F)CN1CCC2(CC1)OCCc1cc(F)sc12?
Drug uptake [1]: Not Active; Drug uptake [2]: Not Active; Drug uptake [3]: Active; fraction unbound [4]: 0.11; Drug uptake (Brain [5]): Active; Drug uptake [6]: Not Active; Drug uptake [7]: Active; Stability (Plasma [8]): 94.9%; fraction unbound [9]: 0.113; Drug uptake [10]: Not Active; remaining at 0.5 h [11]: 100%; Drug uptake (Brain [12]): Not Active; Drug uptake [13]: Not Active; Drug uptake [14]: Not Active; Drug uptake [15]: Active; remaining at 2 h [16]: 98.9%; Drug uptake [17]: Not Active; Drug uptake [18]: Not Active; Drug uptake [19]: Not Active; Drug metabolism (Plasma [20]): Active; Drug uptake [21]: Not Active; Drug uptake [22]: Active; remaining at 0.5 h [23]: 99.9%; Drug uptake [24]: Not Active; Drug uptake [25]: Not Active; Drug uptake [26]: Not Active; Drug uptake [27]: Not Active; Drug uptake [28]: Not Active; Drug uptake [29]: Active; Drug uptake [30]: Active; Drug metabolism (Plasma [31]): Active; Drug uptake [32]: Active; remaining at 100 min [33]: 94.9%; Drug uptake [34]: Not Active; Drug uptake [35]: Active; Drug uptake [36]: Active; Drug uptake [37]: Not Active; Drug uptake [38]: Not Active; Drug uptake [39]: Not Active; Drug uptake [40]: Active; Drug uptake [41]: Not Active
